PMC3523195 (Bioorganic & medicinal chemistry, 2011)
Marks after values point to notes of the source that are not given here.

Assays:
[1] = test system: melanized C. neoformans var. grubii; experiment: halo assay; type: cell-based, Cryptococcus neoformans var. grubii (MAT α, H99 serotype A); conditions: for Halo diameter: var. grubii
Outline: (§1)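 Paper disks (6.5 mm) were loaded from DMSO stock solutions and air-dried 3 h at RT, then placed on lawns of target cells. The medium was defined minimal agar with 1 mM L-dopa, dopamine or epinephrine to give melanized cells. Doses were 20 μg/disk test compound, or 10 μg test compound with or without 2 μg amphotericin B per disk. Plates ran 6–8 days at 30 °C, and halo diameter (mm) and clarity were recorded.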

[2] = test system: C. neoformans var. grubii; experiment: microtiter plate assay of melanization in liquid medium; type: cell-based, Cryptococcus neoformans var. grubii; conditions: for Melanization of treated cells, observed visually: 10 days, 30 °C
[3] = test system: melanized C. neoformans var. gattii; experiment: halo assay; type: cell-based, Cryptococcus neoformans var. gattii (MAT α, serotype B)
Outline: as §1

[4] = test system: laccase and melanin formation in C. neoformans; conditions: cited from earlier work
[5] = 20 μg/disk, 1 mM L-dopa, 30 °C, 6 to 8 days
[6] = 10 μg per disk, 1 mM L-dopa, 6 days
[7] = 20 μg per disk, 1 mM L-dopa in minimal medium, 6 to 8 days
[8] = 20 μg per disk, 1 mM dopamine in minimal medium, 6 to 8 days
[9] = 20 μg per disk, 1 mM epinephrine in minimal medium, 6 to 8 days

C[C@@H]1[C@H](O)[C@@H](C)/C=C/C=C/C=C/C=C/C=C/C=C/C=C/[C@H](O[C@@H]2O[C@H](C)[C@@H](O)[C@H](N)[C@@H]2O)C[C@@H]2O[C@](O)(C[C@@H](O)C[C@@H](O)[C@H](O)CC[C@@H](O)C[C@@H](O)CC(=O)O[C@H]1C)C[C@H](O)[C@H]2C(=O)O [AMB, amphotericin B, reference compound]
Appearance of the halo surrounding the disk ([1]; 2 μg per disk, alone, 1 mM L-dopa): clear zone of inhibition
Appearance of the halo surrounding the disk [1, 5]: very clear zone of inhibition
Melanization of treated cells, observed visually ([2]; 0.0625 μg/mL, 1 mM catecholamine): growth of melanized cells was observed

Clc1ccc(COC(Cn2ccnc2)c2ccc(Cl)cc2Cl)c(Cl)c1 (stereo not drawn) [MCZ, miconazole]
Melanization of treated cells, observed visually ([2]; 0.5 μg/mL, 1 mM catecholamine): growth of melanized cells was observed

CC[C@H]1CCCC[C@@]2(C[C@@H]3CC[C@@H]4[C@H](C(=O)OCCCCCCCCCCCCCCCC(=O)N(CCCN)CCCCN)[C@]5(CCC[C@@H](C)O5)NC(=[N+]34)N2)O1.[Cl-] [compound 1, ptilomycalin A]
Appearance of the halo surrounding the disk ([1]; 10 μg per disk, alone, 1 mM L-dopa): presence of non-melanized cells on the halo surrounding the disk
Appearance of the halo surrounding the disk [1, 5]: a halo of non-melanized cells were observed
Interaction with AMB in halo assay ([1]; 1 10 μg combined with AMB 2 μg per disk, 1 mM L-dopa): synergizes the fungicidal activity of AMB
Halo diameter [1, 6]: 13.5 ^b mm
Halo diameter [1, 7]: 17 ^c mm
Halo diameter [1, 8]: 15 ^c mm
Halo diameter [1, 9]: 12 ^c mm
Melanization of treated cells, observed visually ([2]; 0.8 μg/mL, 1 mM catecholamine (epinephrine, dopamine or L-dopa)): only non-melanized cells grew
Melanization of treated cells ([2]; 0.8 μg/mL, after 21 days): remained non-melanized
Halo diameter [3, 6]: 9.50 ^b mm
Halo diameter [3, 7]: 17 ^c mm
Halo diameter [3, 8]: 18 ^c mm
Halo diameter [3, 9]: 12 ^c mm

O=C(O)CNCP(=O)(O)O [glyphosate]
Inhibitory activity on growth or melanization ([2]; 200 μg/mL, under the authors' conditions): no significant inhibitory activity
Melanization of treated cells, observed visually ([2]; 200 μg/mL, 1 mM catecholamine): growth of melanized cells was observed
Inhibition of melanization of C. neoformans [4]: reported to inhibit melanization

C[C@@H](c1ncncc1F)[C@](O)(Cn1cncn1)c1ccc(F)cc1F [voriconazole]
Inhibition of laccase and consequent melanin formation in C. neoformans [4]: inhibition of laccase and consequent melanin formation
